# Bioassay records: PubChem, Broad Institute
# A selection: hits, their analogues and other compounds. The true share with any hit is near 5.8%.
# Pf Dd2 inh – P. falciparum Dd2 growth inhibitors, primary screen, SYBR Green fluorescence, single dose replicates. 72 h; hits give low values. activity change, % at 10 µM. actives 2.3% (n = 94,000). AID 1159554, 2015; in the data active = activity change below about -80%; inconclusive = no clear call, values can overlap the other calls
# IDH1 R132H inh – inhibitors of IDH1 R132H reductase, primary screen, biochemical, plate reader, single point; Isocitrate dehydrogenase [NADP] cytoplasmic (Homo sapiens), O75874; diaphorase/resazurin fluorescence, 60 min; inhibition, % at 10 µM; actives 0.18% (n = 70,000); AID 624101, 2012; in the data active = inhibition above about 34%; inconclusive = no clear call, values can overlap the other calls; inactive = below about 11%;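 also: 0% = DMSO and 100% = no enzyme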
# T cruzi growth-1 – T. cruzi intracellular proliferation inhibitors, primary screen, cell-based, beta-gal Tulahuen parasites, NIH3T3 host, luminescence | inhibition, % at 8.34 µM | actives 5.9% (n = 77,000) | T. cruzi beta-gal in NIH3T3, GalScreen luminescence, 90 h | AID 624255, 2012;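 active = mean inhibition above about 93%, with at least 55% of replicates each passing it, limit read from the data, passing the limit was not always enough; inconclusive = only one of those two conditions holds; inactive = neither condition holds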
# GASC1 inh – inhibitors of GASC-1 (KDM4C) histone demethylase, primary screen, biochemical, single concentration HTS. GST-KDM4C 2-372, H3K9me3 peptide, LANCE TR-FRET. inhibition, % at 12.5 µM. actives 0.15% (n = 96,000). AID 720574, 2013;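 active = mean replicate inhibition above about 25%, with at least 55% of replicates also reaching it, limit read from the data, passing the limit was not always enough; inconclusive = only one of those two conditions met; inactive = neither condition met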
# Target sequence (Q9H3R0 2-372 limits assumed): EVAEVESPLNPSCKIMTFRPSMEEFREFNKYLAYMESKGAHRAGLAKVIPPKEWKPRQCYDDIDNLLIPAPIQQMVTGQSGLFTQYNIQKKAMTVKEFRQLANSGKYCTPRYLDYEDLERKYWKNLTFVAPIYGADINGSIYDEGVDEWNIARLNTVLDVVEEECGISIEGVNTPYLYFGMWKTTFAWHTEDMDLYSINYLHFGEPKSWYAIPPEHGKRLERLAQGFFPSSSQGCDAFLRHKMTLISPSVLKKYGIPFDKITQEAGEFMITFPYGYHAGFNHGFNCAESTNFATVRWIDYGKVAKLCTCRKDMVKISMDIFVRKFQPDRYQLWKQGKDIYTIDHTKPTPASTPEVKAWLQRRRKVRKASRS
#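 Compound: one test concentration per compound; Material: GST-GASC-1 enzyme fragment 2-372; Amount: GASC-1 enzyme at 10 nM final in reaction; Also added: H3K9me3 peptide substrate, Fe(II), 2-oxoglutarate; Technique: LANCE TR-FRET; Times: 30 min demethylation and 1 h detection at room temperature.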
# T cruzi growth-2 – T. cruzi intracellular proliferation inhibitors, confirmation, cell-based, NIH3T3 host, beta-gal parasite, luminescence, cherry-pick; shares compounds with T cruzi growth-1; T. cruzi beta-gal in NIH3T3, GalScreen luminescence, 90 h; inhibition, % at 8.35 µM; actives 72% (n = 5,600);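 active = mean replicate inhibition above about 95% and at least 55% of replicates individually reaching it, limit read from the data; inconclusive = only one of the two criteria is met; inactive = neither criterion is met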
# T cruzi growth-3 – inhibitors of intracellular T. cruzi replication, confirmation, NIH3T3 host cells, beta-gal parasites, cherry-pick, set 2; AID 651740, 2012; actives 21% (n = 5,600); inhibition, % at 2.09 µM; T. cruzi beta-gal in NIH3T3, GalScreen luminescence, 90 h; shares compounds with T cruzi growth-1;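 active = mean inhibition above about 95%, with at least 55% of replicates also reaching it, limit read from the data; inconclusive = meets just one of the two conditions; inactive = meets neither condition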;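 also: plate controls were neutral control median for no effect and positive control median for full effect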
# 3T3 cytotox – cytotoxicity in mouse NIH/3T3 fibroblasts, confirmation, cytotoxicity control for T. cruzi proliferation inhibitor project, cell-based, cherry-pick, single point | NIH/3T3 viability, CellTiter-Glo ATP luminescence, 90 h | actives 14% (n = 5,600) | AID 651742, 2012 | shares compounds with T cruzi growth-1 | cytotoxicity (signal decrease), % at 8.35 µM;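 active = mean signal decrease across replicates above about 35% based on untreated-well scatter, with enough replicates individually passing, limit read from the data; inconclusive = no rule stated though some were filed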;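 also: 0% = median of neutral control wells and 100% = median of positive control wells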
# 3T3 cytotox 2 – NIH/3T3 fibroblast cytotoxicity, confirmation, cytotoxicity control, cell-based, cherry-pick, single point, set 2; inhibition, % at 24.9 µM; actives 56% (n = 5,600); NIH/3T3 viability, CellTiter-Glo ATP luminescence, 90 h; shares compounds with T cruzi growth-1; AID 651744, 2012;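 active = mean loss of cell viability signal at or above a set limit, and enough replicates individually reaching it; inconclusive = meets only the mean limit or only the replicate share; inactive = meets neither condition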;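 also: 0% = median of neutral control wells and 100% = median of positive control wells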
# Active calls of the source: *; ? = inconclusive; · = no result shown.
SMILES,Pf Dd2 inh,IDH1 R132H inh,T cruzi growth-1,GASC1 inh,T cruzi growth-2,T cruzi growth-3,3T3 cytotox,3T3 cytotox 2
O=C(Nc1ccc(C(F)(F)F)cc1)Nc1ccc2c(c1)[C@@H]1C[C@@H](CC(=O)N3CCc4ccccc4C3)O[C@H](CO)[C@@H]1O2,-49,0,138*,-1,97*,?,-3,104*
Cc1cccc(-c2ccc([C@H]3[C@H]4CN(C(=O)c5cccnc5)CCCCN4[C@H]3CO)cc2)c1,-4,·,109*,2,?,27,12,26*
O=C(c1ccc(F)cc1)N1CC(=O)N2[C@H](CO)[C@@H](c3ccc(C#CC4CCCC4)cc3)[C@H]2C1,-40,·,·,-3,·,·,·,·
C[C@H]1CN([C@@H](C)CO)C(=O)c2cccc(NC(=O)C3CC3)c2O[C@@H]1CN(C)Cc1ccc(C(=O)Nc2ccccc2N)cc1,-54,0,91,1,·,·,·,·
C[C@@H]1CN([C@@H](C)CO)C(=O)c2cc(NS(=O)(=O)c3ccc(Cl)cc3)ccc2O[C@@H](C)CCCCO[C@@H]1CN(C)S(=O)(=O)c1ccccc1,-65,1,83,1,·,·,·,·
C[C@H]1CN([C@@H](C)CO)C(=O)Cc2cc(NC(=O)CCC(F)(F)F)ccc2O[C@@H]1CN(C)Cc1ccc(C(=O)O)cc1,11,0,8,0,·,·,·,·
C[C@H](CO)N1C[C@H](C)[C@@H](CN(C)C)Oc2cc(C#CC3CCCCC3)ccc2S1(=O)=O,-54,0,76,4,·,·,·,·
OCc1nc2ccccc2n1CCOc1ccc(Cl)cc1,·,0,·,·,·,·,·,·
C[C@@H]1CN([C@@H](C)CO)S(=O)(=O)c2ccc(-c3ccccc3)cc2O[C@H]1CN(C)CC1CCCC1,-78,-1,96*,2,97*,106*,58*,104*
C[C@@H]1CCCCO[C@@H](CN(C)S(=O)(=O)c2cn(C)cn2)[C@@H](C)CN([C@@H](C)CO)C(=O)c2cc(NS(C)(=O)=O)ccc2O1,39,-2,102*,1,78,-11,-20,-31
CCCC#Cc1ccc(CC[C@H]2O[C@H]3CC[C@H](CO)O[C@H]3C[C@@H]2NC(=O)CN2CCOCC2)cc1,-21,·,·,·,·,·,·,·
CCC(=O)N1CC[C@@H]2[C@H]1c1cc(-c3ccc(F)cc3)ccc1N(C)[C@H]2CO,-4,·,106*,0,100*,94,-25,-7
Cc1ccc(S(=O)(=O)NCC[C@@H]2CC[C@@H](NC(=O)NC(C)C)[C@H](CO)O2)cc1,-1,0,18,1,·,·,·,·
COc1ccc2c3c(n(C)c2c1)[C@@H](CO)NCC31CCN(Cc2ccc(Cl)cc2)CC1,0,·,·,·,·,·,·,·
C/C=C/c1ccc([C@H]2[C@@H](CO)N(C(=O)C3CC3)[C@H]2CN(C)C(=O)CC2CC2)cc1,4,·,32,0,·,·,·,·
CCC(=O)NC[C@@H]1[C@H](c2ccc(-c3cccc(F)c3)cc2)[C@H](CO)N1C(=O)CC,12,·,?,-1,12,-19,-8,-10
N#C[C@@H]1[C@H](c2ccc(-c3ccccc3)cc2)[C@@H](CO)N1C(=O)Cc1ccccc1,-19,·,101*,-2,108*,51,21,53*
C[C@@H]1CN([C@H](C)CO)C(=O)c2cc(C#Cc3ccccc3)cnc2O[C@@H]1CN(C)C(=O)c1ccccn1,0,0,53,1,·,·,·,·
COc1ccc2c3c(n(C)c2c1)[C@@H](CO)N(S(=O)(=O)c1ccc(C)cc1)CC31CCN(C)CC1,-59,·,·,0,·,·,·,·
CCCNC(=O)N(C)C[C@H]1Oc2cc(C#Cc3cccc(F)c3)ccc2S(=O)(=O)N([C@H](C)CO)C[C@H]1C,-32,-1,125*,0,106*,80,31,66*
COc1ccc(S(=O)(=O)N(C)C[C@H]2OCCCC[C@@H](C)Oc3ccc(NC(=O)C4CCCCC4)cc3C(=O)N([C@H](C)CO)C[C@H]2C)cc1,-60,-1,72,-2,·,·,·,·
C[C@@H]1CCCCO[C@H](CN(C)C(=O)Nc2ccc3c(c2)OCO3)[C@@H](C)CN([C@H](C)CO)C(=O)c2cc(NC(=O)Cc3ccccc3)ccc2O1,-32,·,38,1,·,·,·,·
COc1ccccc1NC(=O)N1CC[C@H]2[C@@H]1c1cc(-c3ccc(F)cc3)ccc1N(C)[C@H]2CO,-66,·,101*,1,106*,?,9,29*
COc1ccccc1NC(=O)N1CCCCN2[C@H](CO)[C@H](c3ccc(C#Cc4ccccc4)cc3)[C@@H]2C1,?,·,78,-2,·,·,·,·
COc1ccccc1S(=O)(=O)N(C)C[C@@H]1Oc2cc(C#CCC(C)C)ccc2S(=O)(=O)N([C@@H](C)CO)C[C@H]1C,-89*,1,?,2,97*,108*,24,41*
SMILES,Pf Dd2 inh,IDH1 R132H inh,T cruzi growth-1,GASC1 inh,T cruzi growth-2,T cruzi growth-3,3T3 cytotox,3T3 cytotox 2
C[C@@H]1CN([C@@H](C)CO)C(=O)c2cc(NC(=O)c3ccccc3)ccc2O[C@@H](C)CCCCO[C@H]1CN(C)C(=O)c1ccccc1,-52,-6,?,7,91,0,-2,0
CCN(C[C@@H]1N[C@@H](CO)[C@H]1c1ccc(-c2ccc(F)cc2)cc1)C(=O)CN(C)C,-81*,·,109*,0,100*,89,?,104*
CCCN1[C@@H]2c3ccc(C4=CCCC4)c(=O)n3C[C@@H]2[C@@H](CO)[C@@H]1C(=O)NCc1cccc(OC)c1,-8,·,101*,-1,73,-36,20,?
C[C@@H]1CN([C@@H](C)CO)C(=O)CCCn2nncc2CO[C@@H]1CN(C)Cc1ccc(Cl)c(Cl)c1,-27,0,11,1,·,·,·,·
C[C@@H]1CCCCO[C@@H](CN(C)C(=O)Nc2ccc3c(c2)OCO3)[C@H](C)CN([C@H](C)CO)C(=O)c2cc(NS(=O)(=O)c3ccc(Cl)cc3)ccc2O1,-29,·,?,-1,101*,62,-18,6
COc1ccccc1-c1cnc2c(c1)C(=O)N([C@H](C)CO)C[C@H](C)[C@@H](CN(C)Cc1cccc(F)c1)O2,-47,-1,?,0,102*,63,-3,42*
